# Published values from different studies.
# Lines come from different studies, so protocols differ.
# BRD9: Bromodomain-containing protein 9 (BRD9, Homo sapiens, UniProt Q9H8M2)
Structure (SMILES),target,effect on,action,method,tested at,measurement,result
Cc1ncc(-c2cc3cc(-c4c(C)ccc(O)c4C)cnc3[nH]2)cn1,"Membrane-associated tyrosine- and threonine-specific cdc2-inhibitory kinase (PKMYT1, Homo sapiens, UniProt Q99640)",cell-free assay,,TR-FRET,10 µM,inhibition,101%
C1=C/COCc2cc(ccc2OCCN2CCCC2)Nc2nccc(n2)-c2cccc(c2)COC/1,"Activin receptor type-2A (ACVR2A, Homo sapiens, UniProt P27037)",binding,,,0.1 µM,remaining binding,83%
NC/C(=C\F)COc1cccc(Cn2c(=S)[nH]c(=O)c3[nH]cnc32)c1,"Histamine H3 receptor (HRH3, Homo sapiens, UniProt Q9Y5N1)",ligand displacement,,radioligand,10 µM,inhibition,< 50%
CCCCC(=O)Nc1ccc(-c2ccc3ncn(CCC)c(=O)c3c2)cn1,"Bone morphogenetic protein receptor type-1A (BMPR1A, Homo sapiens, UniProt P36894)",binding,,competition with immobilised ligand,0.5 µM,remaining binding,84%
COc1cc(-c2cc(C(C)=O)n3ccccc23)c(OC)cc1C(=O)N(C)C,BRD9,thermal stability,,DSF,200 µM,ΔTm,13.5 °C
Cc1cc(O)c(-c2ccc([C@@H](C)CN(C)C)cc2)c2c1[nH]c(=O)c1sccc12,"G protein-coupled receptor kinase 5 (GRK5, Homo sapiens, UniProt P34947)",enzyme activity,inhibitor,,0.1 µM,inhibition,-6.65%
CC(=O)c1cc(-c2cccc(CO)c2)c2ccccn12,BRD9,thermal stability,,DSF,200 µM,ΔTm,6.5 °C
COc1ccc2oc(-c3ccc4nc(N)oc4c3)c/c(=N\c3ccccc3NC(=O)CCN)c2c1,"Serine/threonine-protein kinase 35 (STK35, Homo sapiens, UniProt Q8TDR2)",binding,,,1 µM,remaining binding,104%
COc1cc(-c2cc(C(C)=O)n3ccccc23)c(OC)cc1CN(C)C,BRD9,thermal stability,,DSF,200 µM,ΔTm,12.5 °C
CCN1/C(=C/C(C)=O)Sc2ccc(F)cc21,"D(1B) dopamine receptor (DRD5, Homo sapiens, UniProt P21918)",ligand displacement,,radioligand,10 µM,inhibition,2.77%
